Experimental data of several laboratories.
Protocols differ between the studies behind these lines.
Cell line: NCI-H460
Read-out: cell growth or viability

SMILES | assay | setting | quantity | value
O=C(CSc1nc2ccccc2s1)N/N=C/c1ccc(OCC(=O)Nc2ccc(Br)cc2)cc1 | MTS | 72 h | IC50 | 14 µM
COc1ccc(NC(=O)Nc2cccc(-c3cn(Cc4ccc(Br)cc4)nn3)c2)cc1 | CCK-8 | 50 µM, 72 h | viability | 106%
CCCCCCCCCCCCCCCCCCOc1ccccc1CC(=O)OCC[N+]1(C)CCCC1 | SRB | 10 µM | inhibition | 72.5%
FC(F)(F)c1ccc(-c2cc(CNc3cccc4cccnc34)on2)cc1 | MTS | 72 h | IC50 | > 100 µM
CCCCCCCCCCCCCCCCCCOc1ccccc1CC(=O)OCCC[N+](C)(C)C | SRB | 10 µM | inhibition | 19.9%
N#Cc1ccc(-c2cc(COc3cc(C(F)(F)F)nc4ccccc34)on2)cc1 | MTS | 72 h | IC50 | > 100 µM
COc1ccc(NC(=O)NCc2cn(Cc3ccc(Cl)cc3)nn2)cc1 | CCK-8 | 50 µM, 72 h | viability | 91.8%
CCCCCCCCCCCCCCCCCCOc1ccc(CC(=O)OCCC[N+](C)(C)C)cc1 | SRB | 10 µM | inhibition | 26.7%
Cc1ccccc1Cn1cc(-c2cccc(NC(=O)Nc3ccc(F)cc3)c2)nn1 | CCK-8 | 50 µM, 72 h | viability | 72.6%
CCCCCCCCCCCCCCCCCCOc1ccc(CC(=O)OCC[N+]2(C)CCOCC2)cc1 | SRB | 10 µM | inhibition | 0.33%
N#Cc1ccc(-c2cc(COc3cc(=O)oc4ccccc34)on2)cc1 | MTS | 72 h | IC50 | > 100 µM
COc1ccc(NC(=O)NCc2cn(Cc3ccc(Br)cc3)nn2)cc1 | CCK-8 | 50 µM, 72 h | viability | 77.1%
CCCCCCCCCCCCCCCCCCOCC(COP(=O)([O-])OCC[N+](C)(C)C)OC (stereo not drawn) | SRB | 10 µM | inhibition | 53.6%
Cc1nc(NC(=O)N2CCC[C@H]2C(N)=O)sc1-c1ccnc(C(C)(C)C(F)(F)F)c1 | ATP luminescence | 5 days | EC50 | 35.1 µM
CCCCCCCCCCCCCCCCCCOc1ccccc1CC(=O)OCC[N+](C)(C)C | SRB | 10 µM | inhibition | 86.5%
O=C(CSc1nc2ccccc2s1)N/N=C/c1ccc(OCC(=O)Nc2cccc(Cl)c2)cc1 | MTS | 72 h | IC50 | 29.6 µM
FC(F)(F)c1cc(OCc2cc(-c3ccccn3)no2)c2ccccc2n1 | MTS | 72 h | IC50 | > 100 µM
COc1ccc(NC(=O)NCc2cn(Cc3ccc(C)cc3)nn2)cc1 | CCK-8 | 50 µM, 72 h | viability | 95.5%
FC(F)(F)c1cc(OCc2cc(-c3ccc(Cl)cc3Cl)no2)c2ccccc2n1 | MTS | 72 h | IC50 | > 100 µM
COc1ccc(NC(=O)Nc2cccc(-c3cn(Cc4cccc(Cl)c4)nn3)c2)cc1 | CCK-8 | 50 µM, 72 h | viability | 105%
c1ccc(-c2cc(CNc3cccc4cccnc34)on2)nc1 | MTS | 72 h | IC50 | > 100 µM
CCCCCCCCCCCCCCCCCCOc1cccc(CC(=O)OCC[N+]2(C)CCCC2)c1 | SRB | 10 µM | inhibition | 4.17%
O=C(CSc1nc2ccccc2s1)N/N=C/c1ccc(OCC(=O)Nc2cccc(Br)c2)cc1 | MTS | 72 h | IC50 | 32.1 µM
FC(F)(F)c1ccc(-c2cc(COc3cc(C(F)(F)F)nc4ccccc34)on2)cc1 | MTS | 72 h | IC50 | > 100 µM
COc1ccc(NC(=O)Nc2cccc(-c3cn(Cc4ccccc4C)nn3)c2)cc1 | CCK-8 | 50 µM, 72 h | viability | 80.7%
Clc1ccc(-c2cc(CNc3cccc4cccnc34)on2)c(Cl)c1 | MTS | 72 h | IC50 | > 100 µM
CCCCCCCCCCCCCCCCCCOc1ccccc1CC(=O)OCC[N+]1(C)CCOCC1 | SRB | 10 µM | inhibition | 30.8%
